Data as given in ChEMBL document CHEMBL1157223, “Lupeol long-chain fatty acid esters with antimalarial activity from Holarrhena floribunda” (J Nat Prod, 2006).
≈ marks a conversion by molar mass, not a printed value. Where “and” joins values, the source holds several entries; their conditions need not be identical. Equal entries are not always repeated.

Columns and labels:
Plasmodium falciparum [1] = experiment: Antimalarial activity against chloroquine-resistant Plasmodium falciparum FCR3 Gambia as 24 hrs [3H]hypoxanthine uptake; type: functional, organism-based; conditions: FCR-3/Gambia
In short: (§1)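 Human type B+ erythrocytes at 2% parasitemia and 4% hematocrit in RPMI-1640 (0.5% Albumax II, 16 µM hypoxanthine, HEPES, glucose); after 30 min at 37 °C, drug was added to final 1% parasitemia and 2% hematocrit. Test range 7.8–500 µM, with chloroquine at 3.9–500 nM and final DMSO under 2%. Incubation was 24 h, then [3H]-hypoxanthine for 18–24 h more; filters were counted. IC50 came from curve fitting, quadruplicates, 2–3 runs.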

Plasmodium falciparum [2] = experiment: Antimalarial activity after 24 hrs against chloroquine-sensitive Plasmodium falciparum 3D7 by [3H]hypoxanthine uptake; type: functional, organism-based; in short: as §1
Plasmodium falciparum [3] = experiment: Antimalarial activity after 48 hrs against Plasmodium falciparum D6 by [3H]hypoxanthine uptake
Plasmodium falciparum [4] = experiment: Antimalarial activity after 48 hrs against Plasmodium falciparum W2 by [3H]hypoxanthine uptake

C=C(C)[C@@H]1CC[C@]2(C)CC[C@]3(C)[C@H](CC[C@@H]4[C@@]5(C)CC[C@H](OC(=O)COCCCCCCCCCCCCCCCCCCCCCCCC)C(C)(C)[C@@H]5CC[C@]43C)[C@@H]12
IC50 (Plasmodium falciparum [1]): 84 µM and 69000 µg/mL | IC50 (Plasmodium falciparum [2]): 135 µM

C=C(C)[C@@H]1CC[C@]2(C)CC[C@]3(C)[C@H](CC[C@@H]4[C@@]5(C)CC[C@H](OC(=O)CC(O)CCCCCCCCCCCCCCCCC)C(C)(C)[C@@H]5CC[C@]43C)[C@@H]12 (stereo not given in full)
IC50 (Plasmodium falciparum [1]): 269 µM | IC50 (Plasmodium falciparum [2]): 282 µM

C=C(C)[C@@H]1CC[C@]2(C)CC[C@]3(C)[C@H](CC[C@@H]4[C@@]5(C)CC[C@H](O)C(C)(C)[C@@H]5CC[C@]43C)[C@@H]12 [LUPEOL]
IC50 (Plasmodium falciparum [1]): 97 µM and 41000 µg/mL | IC50 (Plasmodium falciparum [2]): 106 µM and 45000 µg/mL

OC(c1cc(C(F)(F)F)nc2c(C(F)(F)F)cccc12)C1CCCCN1 (stereo not given) [MEFLOQUINE]
IC50 (Plasmodium falciparum [3]): 2550 µg/mL (≈ 6740 µM) | IC50 (Plasmodium falciparum [4]): 28.5 µg/mL (≈ 75.3 µM)

C=C[C@H]1CN2CC[C@H]1C[C@H]2[C@H](O)c1ccnc2ccc(OC)cc12 [QUININE]
IC50 (Plasmodium falciparum [3]): 25 µg/mL (≈ 77.1 µM) | IC50 (Plasmodium falciparum [4]): 67 µg/mL (≈ 207 µM)
